In ChEMBL document CHEMBL3272118, “Structure and tumor-promoting activity of analogues of anthralin (1,8-dihydroxy-9-anthrone)” (J Med Chem, 1978):
One block for each compound: values may come before it.

Columns and labels:
[1] = tested on: Mus musculus; assay: Tumor promoting activity in ICR/Ha Swiss mouse at 75 ug administered three times a week measured for 370 days; assay type: ADME, organism-based; settings: in vivo, 8880 h
How it was run: (§1)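 Two-stage carcinogenesis on clipped backs of female ICR/Ha Swiss mice (8 weeks, ectromelia-vaccinated): one subcarcinogenic topical dose of 7,12-dimethylbenz[a]anthracene, then repeated skin application of test agent, dosed equimolar to anthralin except where toxicity required lower, for 370 days. Tumors >1 mm persisting ≥30 days counted; carcinomas confirmed histologically at autopsy.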

[2] = Metal chelating activity of the compound assessed as stability constant of metal chelate at 2 to 9 x 10^-5 M using Zn2+; assay type: physicochemical
How it was run: (§2)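 Stability constants by the Rossotti and Rossotti spectrophotometric method in dimethyl sulfoxide: eight solutions of anthralin from 2.0×10^-5 to 9.0×10^-5 M with metal acetate at matching concentrations, spectra read 400–650 nm at 25 °C.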

[3] = Metal chelating activity of the compound assessed as stability constant of metal chelate at 2 to 9 x 10^-5 M using Mn2+; assay type: physicochemical; how it was run: as §2
[4] = Metal chelating activity of the compound assessed as stability constant of metal chelate at 2 to 9 x 10^-5 M using Mg2+; assay type: physicochemical; how it was run: as §2
[5] = Metal chelating activity of the compound assessed as stability constant of metal chelate at 2 to 9 x 10^-5 M using copper; assay type: physicochemical; how it was run: as §2
[6] = Metal chelating activity of the compound assessed as metal-compound complex formation using copper; assay type: physicochemical
How it was run: (§3)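 Chelates prepared by adding 0.5 molar equiv of metal acetate in anhydrous ethanol to the ligand (2.0 mmol) dissolved in warm anhydrous ethanol. Metal:ligand ratio in dimethyl sulfoxide by Job's continuous variation: ligand (DHAQ 1.0×10^-4 M or anthralin 2.0×10^-4 M) and equimolar metal acetate mixed in nine solutions at ligand mole fractions 0.1–0.9, spectra recorded 400–650 nm.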

[7] = Metal chelating activity of the compound assessed as stability constant of metal chelate at 2 to 9 x 10^-5 M using Ca2+; assay type: physicochemical; how it was run: as §2
[8] = tested on: Mus musculus; assay: Tumor promoting activity in ICR/Ha Swiss mouse at 80 ug administered three times a week measured for 521 days; assay type: ADME, organism-based; settings: in vivo, 12504 h
[9] = tested on: Mus musculus; assay: Toxicity in ICR/Ha Swiss mouse assessed as median survival time at 80 ug administered three times a week; assay type: organism-based; settings: in vivo
[10] = tested on: Mus musculus; assay: Tumor promoting activity in ICR/Ha Swiss mouse at 300 ug administered three times a week measured for 521 days; assay type: ADME, organism-based; settings: in vivo, 12504 h
How it was run: (§4)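 Female ICR/Ha Swiss mice, 8 weeks old, vaccinated against ectromelia, backs clipped. Repeated skin application after a single subcarcinogenic dose of 7,12-dimethylbenz[a]anthracene. Groups of twenty mice; test ran 521 days; median survival time recorded. Tumors >1 mm persisting ≥30 days counted; autopsy with histological confirmation.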

[11] = tested on: Mus musculus; assay: Toxicity in ICR/Ha Swiss mouse assessed as median survival time at 300 ug administered three times a week; assay type: organism-based; settings: in vivo; how it was run: as §4
[12] = tested on: Mus musculus; assay: Tumor promoting activity in ICR/Ha Swiss mouse at 124 ug administered three times a week measured for 370 days; assay type: ADME, organism-based; settings: in vivo, 8880 h; how it was run: as §1
[13] = tested on: Mus musculus; assay: Tumor promoting activity in ICR/Ha Swiss mouse at 15 ug administered three times a week measured for 370 days; assay type: ADME, organism-based; settings: in vivo, 8880 h; how it was run: as §1
[14] = Metal chelating activity of the compound assessed as stability constant of metal chelate at 1 to 4.5 x 10^-5 M using Zn2+; assay type: physicochemical
How it was run: (§5)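 Spectrophotometric method of Rossotti and Rossotti in dimethyl sulfoxide: eight solutions of DHAQ from 1.0×10^-5 to 4.5×10^-5 M with metal acetate at the same concentrations, absorption spectra recorded 400–650 nm at 25 °C, stability constants calculated from these.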

[15] = Metal chelating activity of the compound assessed as metal-compound complex formation using zinc; assay type: physicochemical; how it was run: as §3
[16] = Metal chelating activity of the compound assessed as stability constant of metal chelate at 1 to 4.5 x 10^-5 M using Mn2+; assay type: physicochemical; how it was run: as §5
[17] = Metal chelating activity of the compound assessed as metal-compound complex formation using Ca2+; assay type: physicochemical; how it was run: as §3
[18] = Metal chelating activity of the compound assessed as stability constant of metal chelate at 1 to 4.5 x 10^-5 M using Ca2+; assay type: physicochemical; how it was run: as §5
[19] = Metal chelating activity of the compound assessed as stability constant of metal chelate at 1 to 4.5 x 10^-5 M using Mg2+; assay type: physicochemical; how it was run: as §5
[20] = Metal chelating activity of the compound assessed as metal-compound complex formation using Mn2+; assay type: physicochemical; how it was run: as §3
[21] = Metal chelating activity of the compound assessed as metal-compound complex formation using Mg2+; assay type: physicochemical; how it was run: as §3
[22] = Metal chelating activity of the compound assessed as stability constant of metal chelate at 1 to 4.5 x 10^-5 M using copper; assay type: physicochemical; how it was run: as §5
[23] = tested on: Mus musculus; assay: Tumor promoting activity in ICR/Ha Swiss mouse at 76 ug administered three times a week measured for 370 days; assay type: ADME, organism-based; settings: in vivo, 8880 h; how it was run: as §1
[24] = tested on: Mus musculus; assay: Tumor promoting activity in ICR/Ha Swiss mouse at 80 ug administered three times a week measured for 370 days; assay type: ADME, organism-based; settings: in vivo, 8880 h; how it was run: as §1
[25] = tested on: Mus musculus; assay: Tumor promoting activity in ICR/Ha Swiss mouse at 136 ug administered three times a week measured for 370 days; assay type: ADME, organism-based; settings: in vivo, 8880 h; how it was run: as §1
[26] = tested on: Mus musculus; assay: Tumor promoting activity in ICR/Ha Swiss mouse at 85 ug administered three times a week measured for 370 days; assay type: ADME, organism-based; settings: in vivo, 8880 h; how it was run: as §1
[27] = tested on: Mus musculus; assay: Tumor promoting activity in ICR/Ha Swiss mouse at 62 ug administered three times a week measured for 370 days; assay type: ADME, organism-based; settings: in vivo, 8880 h
How it was run: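 Female ICR/Ha Swiss mice, ectromelia-vaccinated, started at 8 weeks, backs clipped the day before treatment. Single subcarcinogenic topical dose of 7,12-dimethylbenz[a]anthracene, then repeated skin applications at doses equimolar to the positive-control promoter, over 370 days. Tumors >1 mm persisting ≥30 days were counted cumulatively and confirmed on H&E histology at autopsy. Controls received test compound alone or no treatment.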

[28] = tested on: Mus musculus; assay: Tumor promoting activity in ICR/Ha Swiss mouse at 228 ug administered three times a week measured for 370 days; assay type: ADME, organism-based; settings: in vivo, 8880 h; how it was run: as §1

SMILES: Oc1cccc2cc3cccc(O)c3cc12
Activity [1]: Non-toxic

log K [2]: 9.23
log K [3]: 9.19
log K [4]: 9.16
log K [5]: 9.56
Activity [6]: Active
log K [7]: 9.06
SMILES: O=C1c2c(O)cccc2Cc2cccc(O)c21 [ANTHRALIN]

SMILES: O=C1c2ccccc2Cc2cccc(O)c21
Activity [8]: Toxic
MST [9]: 391 days

SMILES: CCCCCCCCCCCCCC(=O)C1c2cccc(O)c2C(=O)c2c(O)cccc21
Activity [10]: Toxic
MST [11]: 423 days

SMILES: CC(=O)Oc1cccc2c1C(=O)c1c(cccc1OC(C)=O)C2
Activity [12]: Toxic

SMILES: CC(=O)C1c2cccc(O)c2C(=O)c2c(O)cccc21
Activity [13]: Toxic

log K [14]: 5.62
Activity [15]: Active
log K [16]: 5.58
Activity [17]: Active
Activity [6]: Active
log K [18]: 10.03
log K [19]: 5.53
Activity [20]: Active
Activity [21]: Active
log K [22]: 5.77
SMILES: O=C1c2cccc(O)c2C(=O)c2c(O)cccc21 [DANTHRON]

SMILES: CC(=O)Oc1cccc2c1C(=O)C=CC2=O
Activity [23]: Toxic

SMILES: Oc1cccc2c1Cc1c(O)cccc1C2
Activity [24]: Non-toxic

SMILES: O=C1CCCc2cc3cccc(O)c3c(O)c21
Activity [24]: Non-toxic

SMILES: CCCCCCCCCCCCCC(=O)Oc1cccc2c1C(=O)C=CC2=O
Activity [25]: Non-toxic

SMILES: O=C1c2c(O)cccc2C(O)c2cccc(O)c21
Activity [26]: Non-toxic

SMILES: O=C1c2ccccc2Cc2cc(O)c(O)cc21
Activity [24]: Non-toxic

SMILES: O=C1c2ccccc2Cc2ccc(O)c(O)c21
Activity [24]: Non-toxic

SMILES: O=C(c1ccccc1O)c1ccccc1O [2,2'-DIHYDROXYBENZPHENONE]
Activity [1]: Non-toxic

SMILES: Oc1cccc2cc3ccccc3cc12
Activity [8]: Toxic
MST [9]: 474 days

SMILES: O=C1C=CC(=O)c2c(O)cccc21 [JUGLONE]
Activity [27]: Toxic

SMILES: Oc1cc2cc3ccccc3cc2cc1O
Activity [1]: Non-toxic

SMILES: CCCCCCCCCCCCCC(=O)Oc1cccc2c1C(=O)c1c(cccc1OC(=O)CCCCCCCCCCCCC)C2
Activity [28]: Non-toxic
